# Measurements taken from ChEMBL document CHEMBL4673191, “A scaffold hopping strategy to generate new aryl-2-amino pyrimidine MRSA biofilm inhibitors” (RSC Med Chem, 2021).
# Activity calls are given as the source filed them. The calls are words filed in the database; no cut-off is given here.
# Test system: Klebsiella pneumoniae
# Experiment: Potentiation of colistin-induced antibacterial activty against Klebsiella pneumoniae A5 assessed as fractional inhibitory concentration index incubated for 16 hrs in presence of colistin by checkerboard assay
# Format: functional
# Conditions: not given
# Outline: (§1)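 Checkerboard in CAMHB inoculated with K. pneumoniae at 5 x 10⁵ CFU/mL. Compound serially diluted 2-fold down rows and colistin across columns, starting each at 2x top concentration; one row and one column give single-agent MICs.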
row,SMILES,fractional inhibitory concentration index (FICI)
1,Cl.Nc1nccc(-c2cccc(NC(=O)c3cc(Br)cc(Br)c3)c2)n1,<=0.31

# Test system: Klebsiella pneumoniae
# Experiment: Antibacterial activity against Klebsiella pneumoniae B9 assessed as reduction in bacterial growth incubated for 16 hrs by broth microdilution assay
# Format: functional
# Conditions: not given
# Outline: (§2)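 Bacteria grown 4–6 h in CAMHB, subcultured to 5 x 10⁵ CFU/mL in fresh CAMHB. Compound added from 100 mM DMSO stock, then 2-fold serial dilution in microtiter plate; untreated and media-only wells as controls. Stationary incubation at 37 °C for 16 h, then OD₆₀₀ read. MIC taken as lowest concentration giving 90% growth inhibition vs untreated. Duplicate, repeated at least twice.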
row,SMILES,MIC
1,Cl.Nc1nccc(-c2ccccc2NC(=O)c2cc(F)cc(F)c2)n1,≥ 200 µM
2,Cl.Nc1nccc(-c2ccc(NC(=O)c3cc(F)cc(F)c3)cc2)n1,≥ 200 µM
3,Cl.Nc1ncc(-c2cccc(NC(=O)c3cc(Cl)cc(Cl)c3)c2)cn1,≥ 200 µM
4,Cl.Nc1nccc(-c2cccc(NC(=O)c3cc(Br)cc(Br)c3)c2)n1,≥ 200 µM
5,Cl.Nc1ncc(-c2cccc(NC(=O)c3cc(Br)cc(Br)c3)c2)cn1,≥ 200 µM

# Test system: Staphylococcus aureus
# Experiment: Antibacterial activity against methicillin-resistant Staphylococcus aureus ATCC 43300 assessed as inhibition of planktonic bacterial growth at IC50 incubated for 24 hrs by colony counter analysis
# Format: functional
# Conditions: not given
# Outline: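 MRSA 43300 grown overnight in TSB with 2.0% glucose (TSBG), inoculated into fresh TSBG at OD600 0.01, compound added to 3 mL tube cultures; untreated control. Shaken at 37 °C; samples at 2, 4, 6, 8, 24 h serially diluted in TSBG, plated on nutrient agar, incubated overnight at 37 °C, colonies counted. Duplicates, at least two separate repeats.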
row,SMILES,Activity
1,Cl.Nc1nccc(-c2cccc(NC(=O)c3cc(Br)cc(Br)c3)c2)n1,inactive

# Test system: not listed separately
# Experiment: Hemolytic activity against sheep blood assessed as blood cell lysis at 200 uM incubated for 1 hr by UV-visible spectrophotometry
# Format: ADME, tissue-based, Ovis aries
# Conditions: sheep blood cells, read-out: Activity
# Outline: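 Defibrinated sheep blood centrifuged, washed and resuspended in PBS three times, then diluted 10-fold. Compound added from DMSO stock; 1% Triton X as 100% lysis and PBS as zero lysis. Shaken at 200 rpm, 37 °C, 1 h, then centrifuged. Supernatant diluted 40-fold in water and absorbance read at 540 nm.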
row,SMILES,"hemolysis at 1 h, 200 µM"
1,Cl.Nc1nccc(-c2cccc(NC(=O)c3cc(Br)cc(Br)c3)c2)n1,3.4%

# Test system: Acinetobacter baumannii
# Experiment: Antibacterial activity against Acinetobacter baumannii ATCC 4106 assessed as reduction in bacterial growth incubated for 16 hrs by broth microdilution assay
# Format: functional
# Conditions: not given
# Outline: as §2
row,SMILES,MIC
1,Cl.Nc1nccc(-c2ccccc2NC(=O)c2cc(F)cc(F)c2)n1,≥ 200 µM
2,Cl.Nc1nccc(-c2ccc(NC(=O)c3cc(F)cc(F)c3)cc2)n1,≥ 200 µM
3,Cl.Nc1ncc(-c2cccc(NC(=O)c3cc(Cl)cc(Cl)c3)c2)cn1,≥ 200 µM
4,Cl.Nc1nccc(-c2cccc(NC(=O)c3cc(Br)cc(Br)c3)c2)n1,≥ 200 µM
5,Cl.Nc1ncc(-c2cccc(NC(=O)c3cc(Br)cc(Br)c3)c2)cn1,≥ 200 µM

# Test system: Staphylococcus aureus
# Experiment: Inhibition of biofilm formation in methicillin-resistant Staphylococcus aureus ATCC 33591 incubated for 24 hrs by crystal violet staining based assay
# Format: functional, organism-based
# Conditions: ATCC 33591, 24 h
# Outline: (§3)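 Overnight culture subcultured to OD600 0.01 in TSB with 2.0% (w/v) glucose; compound diluted in this medium, 100 µL per well of PVC plates, static incubation 24 h at 37 °C. Wells washed with water, stained with 0.1% crystal violet 30 min at ambient temperature, stain solubilized in ethanol, OD540 read minus no-biofilm background. Duplicates, at least two separate repeats.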
row,SMILES,IC50
1,Cl.Nc1nccc(-c2cccc(NC(=O)c3cc(Br)cc(Br)c3)c2)n1,20.2 µM

# Test system: Klebsiella pneumoniae
# Experiment: Potentiation of colistin-induced antibacterial activity against Klebsiella pneumoniae B9 assessed as colistin MIC at 60 uM incubated for 16 hrs by broth microdilution assay (reference value: 512 ug/ml)
# Format: functional
# Conditions: not given
# Outline: (§4)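 Cultures grown 4–6 h in CAMHB, diluted to 5 x 10⁵ CFU/mL. Compound added to aliquots from 100 mM DMSO stock; one aliquot left undosed for colistin MIC alone. Colistin serially diluted 2-fold in the compound-dosed suspension; compound-alone wells kept. Stationary, 37 °C, 16 h, then OD₆₀₀. Colistin MIC = lowest concentration giving 90% growth inhibition vs untreated. Duplicate, at least twice.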
row,SMILES,MIC
1,Cl.Nc1nccc(-c2cccc(NC(=O)c3cc(Br)cc(Br)c3)c2)n1,16 µg/mL

# Test system: Acinetobacter baumannii
# Experiment: Potentiation of colistin-induced antibacterial activty against Acinetobacter baumannii ATCC 4106 assessed as colistin MIC at 60 uM incubated for 16 hrs by broth microdilution assay (reference value: 1024 microg/ml)
# Format: functional
# Conditions: not given
# Outline: as §4
row,SMILES,MIC
1,Cl.Nc1nccc(-c2ccccc2NC(=O)c2cc(F)cc(F)c2)n1,> 64 µg/mL
2,Cl.Nc1nccc(-c2ccc(NC(=O)c3cc(F)cc(F)c3)cc2)n1,> 64 µg/mL
3,Cl.Nc1ncc(-c2cccc(NC(=O)c3cc(Cl)cc(Cl)c3)c2)cn1,> 64 µg/mL
4,Cl.Nc1nccc(-c2cccc(NC(=O)c3cc(Br)cc(Br)c3)c2)n1,> 64 µg/mL
5,Cl.Nc1ncc(-c2cccc(NC(=O)c3cc(Br)cc(Br)c3)c2)cn1,> 64 µg/mL

# Test system: Klebsiella pneumoniae
# Experiment: Potentiation of colistin-induced antibacterial activty against Klebsiella pneumoniae B9 assessed as fractional inhibitory concentration index incubated for 16 hrs in presence of colistin by checkerboard assay
# Format: functional
# Conditions: not given
# Outline: as §1
row,SMILES,fractional inhibitory concentration index (FICI)
1,Cl.Nc1nccc(-c2cccc(NC(=O)c3cc(Br)cc(Br)c3)c2)n1,<=0.09

# Test system: Klebsiella pneumoniae
# Experiment: Potentiation of colistin-induced antibacterial activty against Klebsiella pneumoniae B9 assessed as fold reduction in colistin MIC at 60 uM incubated for 16 hrs by broth microdilution assay
# Format: functional
# Conditions: not given
# Outline: as §4
row,SMILES,fold change (FC)
1,Cl.Nc1nccc(-c2cccc(NC(=O)c3cc(Br)cc(Br)c3)c2)n1,32

# Test system: Staphylococcus aureus
# Experiment: Inhibition of biofilm formation in methicillin-resistant Staphylococcus aureus ATCC 43300 incubated for 24 hrs by crystal violet staining based assay
# Format: functional, organism-based
# Conditions: ATCC 43300, 24 h
# Outline: as §3
row,SMILES,IC50
1,Cl.Nc1nccc(-c2ccccc2NC(=O)c2cc(F)cc(F)c2)n1,> 200 µM
2,Cl.Nc1nccc(-c2ccc(NC(=O)c3cc(F)cc(F)c3)cc2)n1,> 200 µM
3,Cl.Nc1ncc(-c2cccc(NC(=O)c3cc(Cl)cc(Cl)c3)c2)cn1,> 200 µM
4,Cl.Nc1nccc(-c2cccc(NC(=O)c3cc(Br)cc(Br)c3)c2)n1,17.4 µM
5,Cl.Nc1ncc(-c2cccc(NC(=O)c3cc(Br)cc(Br)c3)c2)cn1,43 µM

# Test system: Staphylococcus aureus
# Experiment: Inhibition of biofilm formation in methicillin-resistant Staphylococcus aureus ATCC 6538 incubated for 24 hrs by crystal violet staining based assay
# Format: functional, organism-based
# Conditions: ATCC 6538, 24 h
# Outline: as §3
row,SMILES,IC50
1,Cl.Nc1nccc(-c2cccc(NC(=O)c3cc(Br)cc(Br)c3)c2)n1,15.6 µM

# Test system: Staphylococcus aureus
# Experiment: Inhibition of biofilm formation in methicillin-resistant Staphylococcus aureus ATCC 43300 at 200 uM incubated for 24 hrs by crystal violet staining based assay relative to control
# Format: functional
# Conditions: not given
# Outline: as §3
row,SMILES,inhibition at 200 µM
1,Cl.Nc1nccc(-c2ccccc2NC(=O)c2cc(F)cc(F)c2)n1,> 50%
2,Cl.Nc1nccc(-c2ccc(NC(=O)c3cc(F)cc(F)c3)cc2)n1,> 50%
3,Cl.Nc1ncc(-c2cccc(NC(=O)c3cc(Cl)cc(Cl)c3)c2)cn1,> 50%
4,Cl.Nc1nccc(-c2cccc(NC(=O)c3cc(Br)cc(Br)c3)c2)n1,> 50%
5,Cl.Nc1ncc(-c2cccc(NC(=O)c3cc(Br)cc(Br)c3)c2)cn1,> 50%

# Test system: Staphylococcus aureus
# Experiment: Inhibition of biofilm formation in methicillin-resistant Staphylococcus aureus BAA-44 incubated for 24 hrs by crystal violet staining based assay
# Format: functional, organism-based
# Conditions: BAA-44, 24 h
# Outline: as §3
row,SMILES,IC50
1,Cl.Nc1nccc(-c2cccc(NC(=O)c3cc(Br)cc(Br)c3)c2)n1,14.1 µM

# Test system: Klebsiella pneumoniae
# Experiment: Effect on lipid A substitution pattern of lipopolysaccharide in Klebsiella pneumoniae B9 by mass spectrometry
# Format: functional
# Conditions: not given
row,SMILES,Activity
1,Cl.Nc1nccc(-c2cccc(NC(=O)c3cc(Br)cc(Br)c3)c2)n1,inactive

# Test system: Klebsiella pneumoniae
# Experiment: Potentiation of colistin-induced antibacterial activty against Klebsiella pneumoniae F2210219mcr-1 assessed as fractional inhibitory concentration index incubated for 16 hrs in presence of colistin by checkerboard assay
# Format: functional
# Conditions: not given
# Outline: as §1
row,SMILES,fractional inhibitory concentration index (FICI)
1,Cl.Nc1nccc(-c2cccc(NC(=O)c3cc(Br)cc(Br)c3)c2)n1,<=0.19

# Test system: Staphylococcus aureus
# Experiment: Antibiofilm activity against preformed methicillin-resistant Staphylococcus aureus ATCC 43300 assessed as dispersion of biofilm at 100 uM incubated for 24 hrs by crystal violet staining based assay
# Format: functional, organism-based
# Conditions: not given
# Outline: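 Overnight culture in TSB + 2.0% glucose subcultured to OD600 0.01 in TSBG; 100 µL per well of PVC plates, static 37 °C for 24 h to form biofilm. After washing, compound in medium added for a further 24 h at 37 °C; medium-only control. Washed, 0.1% crystal violet 30 min, ethanol-solubilized, OD540 with no-biofilm background subtracted. Duplicates, ≥2 repeats.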
row,SMILES,Activity
1,Cl.Nc1nccc(-c2ccccc2NC(=O)c2cc(F)cc(F)c2)n1,inactive
2,Cl.Nc1nccc(-c2ccc(NC(=O)c3cc(F)cc(F)c3)cc2)n1,inactive
3,Cl.Nc1ncc(-c2cccc(NC(=O)c3cc(Cl)cc(Cl)c3)c2)cn1,inactive
4,Cl.Nc1nccc(-c2cccc(NC(=O)c3cc(Br)cc(Br)c3)c2)n1,inactive
5,Cl.Nc1ncc(-c2cccc(NC(=O)c3cc(Br)cc(Br)c3)c2)cn1,inactive
